Activity data for nine compounds are collected here from ChEMBL document CHEMBL2086248, “Synthesis of some novel 1-(2-naphthyl)-2-(imidazol-1-yl)ethanone oxime ester derivatives and evaluation of their anticonvulsant activity” (Eur J Med Chem, 2012).

Data set [1] concerns Mus musculus. The data set can be described thus: Neurotoxicity in mouse assessed as motor impairment at 30 mg/kg, ip after 0.5 hrs by rotarod test. In kind it is toxicity, organism-based. To be noted: in vivo. Further details: dose 30 mg/kg, route intraperitoneal. Summed up: (§1)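 Swiss albino mice (20-24 g) were dosed ip with a suspension in 30% aqueous PEG 400 and tested 0.5 h or 4 h later. They were placed on a knurled wooden rod 1 inch in diameter, rotating at 6 rpm. Toxicity meant failure to stay on the rod for at least 1 min in each of three trials. Scored as number toxic/number tested (4 mice at 0.5 h, 2 at 4 h).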
Background: The rotarod test checks motor coordination on a turning rod.

Data set [2] concerns Mus musculus. The data set can be described thus: Neurotoxicity in mouse assessed as motor impairment at 100 mg/kg, ip after 0.5 hrs by rotarod test. Format: toxicity, organism-based. More on the design: dose 100 mg/kg, route intraperitoneal. To be noted: in vivo. Summed up: as §1
Data set [3] relates to Mus musculus. The data set can be described thus: Neurotoxicity in mouse assessed as motor impairment at 300 mg/kg, ip after 0.5 hrs by rotarod test. Format: toxicity, organism-based. Further details: dose 300 mg/kg, route intraperitoneal. The note with it: in vivo. Summed up:
as §1

For data set [4], the system named is Mus musculus. The data set can be described thus: Neurotoxicity in mouse assessed as motor impairment at 30 mg/kg, ip after 4 hrs by rotarod test. Format: toxicity, organism-based. The note with it: in vivo. More on the design: dose 30 mg/kg, route intraperitoneal. The method in brief: as §1
The test system of data set [5] is Mus musculus. The data set can be described thus: Neurotoxicity in mouse assessed as motor impairment at 100 mg/kg, ip after 4 hrs by rotarod test. Format: toxicity, organism-based. Further details: dose 100 mg/kg, route intraperitoneal. To be noted: in vivo. Summed up: as §1
In data set [6] the test system is Mus musculus. The data set can be described thus: Neurotoxicity in mouse assessed as motor impairment at 300 mg/kg, ip after 4 hrs by rotarod test. More on the design: dose 300 mg/kg, route intraperitoneal. In kind it is toxicity, organism-based. To be noted: in vivo. Summed up: as §1
Data set [7] concerns Mus musculus. The data set can be described thus: Anticonvulsant activity in mouse assessed as protection against maximal electroshock-induced seizures at 30 mg/kg, ip after 0.5 hrs. In kind it is functional, organism-based. More on the design: dose 30 mg/kg. Summed up: (§2)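 Swiss albino mice (20-24 g) received an ip suspension in 30% aqueous PEG 400 and were tested 0.5 h and 4 h after dosing. Shock was delivered through corneal electrodes from a constant current unit, with 0.9% saline dropped into the eyes first. Protection meant abolition of the hind limb tonic extension. Scored as number protected/number tested, one mouse per dose and time.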
Background: In the maximal electroshock model the usual endpoint is tonic extension of the hind limbs.

For data set [8], the system named is Mus musculus. The data set can be described thus: Anticonvulsant activity in mouse assessed as protection against maximal electroshock-induced seizures at 100 mg/kg, ip after 0.5 hrs. In kind it is functional, organism-based. More on the design: dose 100 mg/kg. The method in brief: as §2
In data set [9] the test system is Mus musculus. The data set can be described thus: Anticonvulsant activity in mouse assessed as protection against maximal electroshock-induced seizures at 300 mg/kg, ip after 0.5 hrs. Further details: dose 300 mg/kg. In kind it is functional, organism-based. The method in brief:
as §2

The test system of data set [10] is Mus musculus. The data set can be described thus: Anticonvulsant activity in mouse assessed as protection against maximal electroshock-induced seizures at 30 mg/kg, ip after 4 hrs. In kind it is functional, organism-based. Further details: dose 30 mg/kg. Summed up:
as §2

Data set [11] deals with Mus musculus. The data set can be described thus: Anticonvulsant activity in mouse assessed as protection against maximal electroshock-induced seizures at 100 mg/kg, ip after 4 hrs. Format: functional, organism-based. Further details: dose 100 mg/kg. Summed up:
as §2

Data set [12] relates to Mus musculus. The data set can be described thus: Anticonvulsant activity in mouse assessed as protection against maximal electroshock-induced seizures at 300 mg/kg, ip after 4 hrs. In kind it is functional, organism-based. Further details: dose 300 mg/kg. The method in brief:
as §2

Data set [13] deals with Mus musculus. The data set can be described thus: Anticonvulsant activity in mouse assessed as protection against subcutaneous pentylenetetrazole-induced seizures at 30 mg/kg, ip after 0.5 hrs. In kind it is functional, organism-based. Further details: dose 30 mg/kg. The method in brief:
(§3)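 Swiss albino mice (20-24 g) were dosed ip with a suspension in 30% aqueous PEG 400 and challenged 0.5 h or 4 h later. Protection meant no threshold seizure (clonic spasms lasting at least 5 s). Scored as number protected/number tested, one mouse per dose and time.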

Data set [14] has as its system Mus musculus. The data set can be described thus: Anticonvulsant activity in mouse assessed as protection against subcutaneous pentylenetetrazole-induced seizures at 100 mg/kg, ip after 0.5 hrs. More on the design: dose 100 mg/kg. In kind it is functional, organism-based. The method in brief: as §3
Data set [15] relates to Mus musculus. The data set can be described thus: Anticonvulsant activity in mouse assessed as protection against subcutaneous pentylenetetrazole-induced seizures at 300 mg/kg, ip after 0.5 hrs. Further details: dose 300 mg/kg. Format: functional, organism-based. Summed up:
as §3

The test system of data set [16] is Mus musculus. The data set can be described thus: Anticonvulsant activity in mouse assessed as protection against subcutaneous pentylenetetrazole-induced seizures at 30 mg/kg, ip after 4 hrs. Format: functional, organism-based. Further details: dose 30 mg/kg. The method in brief: as §3
Data set [17] has as its system Mus musculus. The data set can be described thus: Anticonvulsant activity in mouse assessed as protection against subcutaneous pentylenetetrazole-induced seizures at 300 mg/kg, ip after 4 hrs. In kind it is functional, organism-based. Further details: dose 300 mg/kg. The method in brief:
as §3

In data set [18] the test system is Mus musculus. The data set can be described thus: Anticonvulsant activity in mouse assessed as protection against subcutaneous pentylenetetrazole-induced seizures at 100 mg/kg, ip after 4 hrs. In kind it is functional, organism-based. More on the design: dose 100 mg/kg. The method in brief:
as §3

Active and inactive are the calls of the source.

Consider `O=C(O/N=C(\Cn1ccnc1)c1ccc2ccccc2c1)c1ccccc1Cl`, for which the Activity result in the data set with Mus musculus [1], in the data set with Mus musculus [2], in the data set on Mus musculus [3], with Mus musculus [4], with Mus musculus [5] and in the data set on Mus musculus [6] was “Non-toxic” in each case. In addition, the outcome in the data set with Mus musculus [7], with Mus musculus [10], in the data set with Mus musculus [11], with Mus musculus [12], in the data set on Mus musculus [13] and with Mus musculus [14] was inactive. The result in the data set on Mus musculus [15], in the data set with Mus musculus [16], in the data set with Mus musculus [17] and in the data set with Mus musculus [18] was inactive. For the same compound, the result in the data set with Mus musculus [8] and in the data set with Mus musculus [9] was Active.

For `COc1cccc(C(=O)O/N=C(\Cn2ccnc2)c2ccc3ccccc3c2)c1`, the Activity entry in the data set on Mus musculus [1], in the data set with Mus musculus [2], with Mus musculus [3], in the data set on Mus musculus [4], in the data set on Mus musculus [5] and in the data set with Mus musculus [6] was “Non-toxic” each time. In addition, the outcome with Mus musculus [7], in the data set with Mus musculus [8], in the data set with Mus musculus [10], in the data set on Mus musculus [11], with Mus musculus [12] and in the data set with Mus musculus [13] was inactive. In addition, the outcome with Mus musculus [14], in the data set with Mus musculus [15], with Mus musculus [16], in the data set on Mus musculus [17] and in the data set on Mus musculus [18] was inactive. Moreover, the result in the data set with Mus musculus [9] was Active.

As to `Cc1ccc(C(=O)O/N=C(\Cn2ccnc2)c2ccc3ccccc3c2)cc1`, the Activity entry in the data set with Mus musculus [1], in the data set with Mus musculus [2], in the data set with Mus musculus [3], in the data set with Mus musculus [4], with Mus musculus [5] and with Mus musculus [6] was “Non-toxic” throughout. For the same compound, the outcome in the data set on Mus musculus [7], with Mus musculus [10], in the data set on Mus musculus [11], with Mus musculus [12], in the data set with Mus musculus [13] and in the data set with Mus musculus [16] was inactive. For the same compound, in the data set with Mus musculus [18], the result was inactive. Moreover, the result in the data set on Mus musculus [8], in the data set with Mus musculus [9], in the data set with Mus musculus [14], in the data set on Mus musculus [15] and in the data set with Mus musculus [17] was Active.

Turning to `COc1ccccc1C(=O)O/N=C(\Cn1ccnc1)c1ccc2ccccc2c1`, the Activity entry in the data set with Mus musculus [1], in the data set on Mus musculus [2], with Mus musculus [3], with Mus musculus [4], in the data set on Mus musculus [5] and with Mus musculus [6] was “Non-toxic” each time. Besides, the result with Mus musculus [7], in the data set on Mus musculus [13], in the data set on Mus musculus [16], with Mus musculus [17] and with Mus musculus [18] was inactive. Further, the result in the data set with Mus musculus [8], in the data set with Mus musculus [9], with Mus musculus [10], in the data set with Mus musculus [11], in the data set on Mus musculus [12] and in the data set with Mus musculus [14] was Active. For the same compound, the outcome in the data set with Mus musculus [15] was Active.

As to `CCCC(=O)O/N=C(\Cn1ccnc1)c1ccc2ccccc2c1.Cl`, the Activity result in the data set with Mus musculus [1] is “Non-toxic”; with Mus musculus [2], “Non-toxic”; in the data set on Mus musculus [3], “Toxic”; with Mus musculus [4], “Non-toxic”; in the data set on Mus musculus [5], “Non-toxic”; in the data set with Mus musculus [6], “Non-toxic”. Moreover, the result in the data set on Mus musculus [7], in the data set on Mus musculus [8], in the data set with Mus musculus [9], in the data set on Mus musculus [12] and in the data set on Mus musculus [17] was Active. Besides, the result with Mus musculus [10], with Mus musculus [11], with Mus musculus [13], in the data set on Mus musculus [14], in the data set on Mus musculus [15] and in the data set with Mus musculus [16] was inactive. For the same compound, the outcome in the data set with Mus musculus [18] was inactive.

On to `O=C(O/N=C(\Cn1ccnc1)c1ccc2ccccc2c1)c1cccc(Cl)c1`, for which the Activity result in the data set with Mus musculus [1], in the data set on Mus musculus [2], in the data set with Mus musculus [3], in the data set on Mus musculus [4], with Mus musculus [5] and with Mus musculus [6] was “Non-toxic” throughout. In addition, the outcome with Mus musculus [7], in the data set with Mus musculus [10], in the data set with Mus musculus [13], in the data set with Mus musculus [14], in the data set on Mus musculus [15] and in the data set on Mus musculus [16] was inactive. In addition, the outcome in the data set with Mus musculus [17] and with Mus musculus [18] was inactive. Also, the result in the data set on Mus musculus [8], with Mus musculus [9], with Mus musculus [11] and in the data set on Mus musculus [12] was Active.

For `CCCCC(=O)O/N=C(\Cn1ccnc1)c1ccc2ccccc2c1.Cl`, the Activity result in the data set on Mus musculus [1], in the data set with Mus musculus [2], in the data set on Mus musculus [3], in the data set with Mus musculus [4], with Mus musculus [5] and in the data set on Mus musculus [6] was “Non-toxic” each time. The outcome in the data set with Mus musculus [7], in the data set on Mus musculus [8] and in the data set on Mus musculus [9] was Active. The outcome with Mus musculus [10], with Mus musculus [11], with Mus musculus [12], with Mus musculus [13], with Mus musculus [14] and with Mus musculus [15] was inactive. In addition, the outcome in the data set with Mus musculus [16], with Mus musculus [17] and in the data set with Mus musculus [18] was inactive.

For the compound `COc1ccc(C(=O)O/N=C(\Cn2ccnc2)c2ccc3ccccc3c2)cc1`, the Activity result in the data set with Mus musculus [1], in the data set on Mus musculus [2], in the data set with Mus musculus [3], in the data set on Mus musculus [4], in the data set on Mus musculus [5] and in the data set on Mus musculus [6] was “Non-toxic” throughout. For the same compound, the result in the data set with Mus musculus [7], with Mus musculus [8], in the data set on Mus musculus [9], with Mus musculus [10], in the data set with Mus musculus [11] and in the data set on Mus musculus [12] was inactive. The outcome in the data set with Mus musculus [13], in the data set with Mus musculus [14], with Mus musculus [16], in the data set with Mus musculus [17] and in the data set on Mus musculus [18] was inactive. For the same compound, the outcome in the data set on Mus musculus [15] was Active.

In the case of `CCCCCC(=O)O/N=C(\Cn1ccnc1)c1ccc2ccccc2c1.Cl`, the Activity result in the data set with Mus musculus [1], in the data set with Mus musculus [2], in the data set with Mus musculus [3], in the data set with Mus musculus [4], with Mus musculus [5] and in the data set with Mus musculus [6] was “Non-toxic” each time. Also, the outcome in the data set on Mus musculus [7], in the data set with Mus musculus [8], with Mus musculus [9], in the data set on Mus musculus [10], in the data set with Mus musculus [11] and with Mus musculus [12] was inactive. For the same compound, the result in the data set on Mus musculus [13], in the data set with Mus musculus [14], with Mus musculus [15], in the data set with Mus musculus [16], with Mus musculus [17] and in the data set with Mus musculus [18] was inactive.
